Test [1] can be described thus: Inhibitory activity against porcine heart Adenylate deaminase (AMPDA). On the set-up: species or system Sus scrofa. In short, it runs like this: (§1)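 Values are reported as Ki against porcine heart AMPDA, determined by a procedure described in earlier work.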
For test [2], the target named is T1, Adenosine deaminase (Bos taurus, UniProt P56658).
T1 sequence (P56658 whole entry): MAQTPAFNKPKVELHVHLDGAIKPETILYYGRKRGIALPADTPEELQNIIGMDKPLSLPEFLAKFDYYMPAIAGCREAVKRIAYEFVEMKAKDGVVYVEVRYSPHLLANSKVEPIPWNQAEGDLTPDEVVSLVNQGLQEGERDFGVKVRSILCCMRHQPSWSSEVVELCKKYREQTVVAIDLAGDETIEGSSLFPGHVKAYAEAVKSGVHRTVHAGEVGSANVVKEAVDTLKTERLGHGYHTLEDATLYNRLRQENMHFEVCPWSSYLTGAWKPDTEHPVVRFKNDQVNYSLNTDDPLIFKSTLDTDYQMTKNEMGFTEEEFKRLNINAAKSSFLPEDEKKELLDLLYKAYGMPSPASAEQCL
In words: Inhibitory activity against calf intestinal Adenosine deaminase (ADA).

Test [3] can be described thus: Compound was evaluated for its inhibitory activity against porcine heart adenylate deaminase (AMPDA). Set-up: species or system Sus scrofa. In short, it runs like this: as §1
Test [4] deals with T1, Adenosine deaminase. Description: Compound was evaluated for its inhibitory activity against calf intestinal Adenosine deaminase (ADA).

The structures appear in SMILES notation.

Consider `O=C(O)c1ccc(CO)c(CCn2cnc3c2NC=NCC3O)c1` (stereo unspecified), for which the inhibition constant Ki (as a rule, the dissociation constant of the complex between target and ligand, obtained from inhibition or displacement) is 0.35 µM in test [1] and over 7.5 µM in test [2].

Turning to `O=C(O)c1cccc(C#CCn2cnc3c2NC=NCC3O)c1` (stereo unspecified), the inhibitory constant (Ki) in test [1] was over 125 µM; in test [2], 2.3 µM.

As to `COC(=O)c1ccc(OC)c(CCn2cnc3c2NC=NCC3O)c1` (stereo unspecified), the Ki in test [1] was 21 µM; in test [2], over 7.5 µM.

In the case of `COC(=O)c1ccccc1OCCn1cnc2c1NC=NCC2O` (stereo unspecified), the inhibition constant Ki was 60.6 µM in test [1] and 2.3 µM in test [2].

For `O=C(O)c1ccc(Cn2cnc3c2NC=NCC3O)cc1` (stereo unspecified), the figures for the Ki in test [1] and in test [2] were over 125 µM and over 7.5 µM, respectively.

Turning to `Cc1ccc(CCn2cnc3c2NC=NCC3O)cc1C(=O)O` (stereo unspecified), the inhibitory constant (Ki) in test [1] was 0.57 µM; in test [2] it was over 7.5 µM.

Consider `CC(C)c1cccc(C(=O)O)c1CCCn1cnc2c1NC=NCC2O` (stereo unspecified), for which the Ki in test [1] is 83.1 µM; in test [2], over 7.5 µM.

`CCCc1ccc(C(=O)O)cc1CCn1cnc2c1NC=NCC2O` (stereo unspecified): the Ki is 0.19 µM in test [1] and over 7.5 µM in test [2].

Take `O=C(O)c1cc(CCn2cnc3c2NC=NCC3O)cc(-c2cccc(Cl)c2)c1` (stereo unspecified): the Ki in test [1] was 0.18 µM; in test [2], over 7.5 µM.

On to `O=C(O)c1ccccc1OCCn1cnc2c1NC=NCC2O` (stereo unspecified), for which the values for the Ki in test [1] and in test [2] were 31.3 µM and 270 µM, respectively.

With `COC(=O)c1ccccc1SCCn1cnc2c1NC=NCC2O` (stereo unspecified), the inhibition constant (Ki) in test [1] amounted to 37.9 µM; in test [2] it was 11.9 µM.

Take `Cc1ccc(CCCn2cnc3c2NC=NCC3O)c(C(=O)O)c1` (stereo unspecified): the values for the inhibitory constant (Ki) in test [1] and in test [2] were 11.8 µM and over 7.5 µM, respectively.

For `Cc1ccc(C(=O)OCc2ccccc2)cc1CCn1cnc2c1NC=NCC2O` (stereo unspecified), the Ki in test [1] was determined as 8.1 µM; in test [2], 2.6 µM.

Consider `CCCc1ccc(C(=O)OC)cc1CCn1cnc2c1NC=NCC2O` (stereo unspecified), for which the Ki in test [1] turned out to be 14 µM; in test [2] it was 3.8 µM.

In the case of `O=C(O)c1cc(Br)cc(CCn2cnc3c2NC=NCC3O)c1` (stereo unspecified), the Ki in test [1] was 0.08 µM; in test [2], over 7.5 µM.

Take `COC(=O)c1ccccc1CCCn1cnc2c1NC=NCC2O` (stereo unspecified): the results for the inhibitory constant (Ki) in test [1] and in test [2] were 32.7 µM and 0.16 µM, respectively.

Turning to `COC(=O)c1ccc(C)cc1CCCn1cnc2c1NC=NCC2O` (stereo unspecified), the Ki stood at 38 µM in test [1] and 0.06 µM in test [2].

Turning to `O=C(O)Cc1cccc(CCn2cnc3c2NC=NCC3O)c1` (stereo unspecified), the values for the inhibitory constant (Ki) in test [1] and in test [2] were 44.1 µM and over 500 µM, respectively.

As for `COC(=O)c1cccc(CCCn2cnc3c2NC=NCC3O)c1` (stereo unspecified), the Ki was 24.3 µM in test [1] and 0.16 µM in test [2].

For the molecule `O=C(O)c1cc(CCn2cnc3c2NC=NCC3O)cs1` (stereo unspecified), the figures for the Ki in test [1] and in test [2] were 2.2 µM and over 7.5 µM, respectively.

As to `COC(=O)c1ccc(OC)c(CCCn2cnc3c2NC=NCC3O)c1` (stereo unspecified), the inhibitory constant (Ki) in test [1] came out at 52.8 µM; in test [2], 0.13 µM.

With `CCOC(=O)c1cc(CCn2cnc3c2NC=NCC3O)ccc1C` (stereo unspecified), the Ki in test [1] was 12 µM; in test [2], over 7.5 µM.

Take `Cc1ccc(C(=O)O)cc1CCn1cnc2c1NC=NCC2O` (stereo unspecified): the Ki in test [1] was 0.1 µM; in test [2], over 100 µM.

For the molecule `O=C(O)c1cccc(CCn2cnc3c2NC=NCC3O)c1` (stereo unspecified), the figures for the inhibition constant Ki in test [1] and in test [2] were 0.51 µM and over 7.5 µM, respectively.

As for `COC(=O)c1c(F)cccc1CCCn1cnc2c1NC=NCC2O` (stereo unspecified), the inhibition constant Ki in test [1] is 1.5 µM; in test [2], 0.32 µM.

As for `O=C(O)c1cc(CCn2cnc3c2NC=NCC3O)cc(-c2ccc(Cl)cc2)c1` (stereo unspecified), the inhibition constant (Ki) in test [1] is 0.29 µM; in test [2] it was over 7.5 µM.

Turning to `COC(=O)c1cc(C)ccc1CCCn1cnc2c1NC=NCC2O` (stereo unspecified), the Ki came out at 1.6 µM in test [1] and 0.04 µM in test [2].

In the case of `O=C(O)c1ccc(Cn2cnc3c2NC=NCC3O)o1` (stereo unspecified), the Ki in test [1] was 72 µM; in test [2], over 3.4 µM.

In the case of `O=C(O)c1cc(CCn2cnc3c2NC=NCC3O)ccc1Cl` (stereo unspecified), the Ki in test [1] is 0.22 µM; in test [2], over 7.5 µM.

As for `COC(=O)Cc1ccc(Cn2cnc3c2NC=NCC3O)cc1` (stereo unspecified), the inhibition constant (Ki) in test [1] was determined as 92.6 µM; in test [2], 6.7 µM.

For the molecule `O=C(O)c1cc(CCn2cnc3c2NC=NCC3O)ccc1F` (stereo unspecified), the values for the inhibitory constant (Ki) in test [1] and in test [2] were 0.16 µM and over 7.5 µM, respectively.

For the molecule `CCOC(=O)c1cc(CC)cc(CCn2cnc3c2NC=NCC3O)c1` (stereo unspecified), the values for the Ki in test [1] and in test [2] were 6.6 µM and 8.9 µM, respectively.

Regarding `O=C(O)c1cccc(OCCn2cnc3c2NC=NCC3O)c1` (stereo unspecified), the Ki is 31.8 µM in test [1] and over 7.5 µM in test [2].

Turning to `CNOC(=O)c1ccc(C)c(CCCn2cnc3c2NC=NCC3O)c1` (stereo unspecified), the values for the inhibition constant (Ki) in test [3] and in test [4] were 19.8 µM and 0.05 µM, respectively.

Turning to `COC(=O)c1cccc(C(C)C)c1CCCn1cnc2c1NC=NCC2O` (stereo unspecified), the Ki is 14 µM in test [1] and over 7.5 µM in test [2].

For the molecule `CCc1ccc(C(=O)O)cc1CCn1cnc2c1NC=NCC2O` (stereo unspecified), the inhibitory constant (Ki) was 0.08 µM in test [1] and over 7.5 µM in test [2].

Turning to `O=C(O)Cc1cccc(Cn2cnc3c2NC=NCC3O)c1` (stereo unspecified), the Ki in test [1] was 11.2 µM; in test [2], over 7.5 µM.

For the molecule `CCOC(=O)Cc1cccc(Cn2cnc3c2NC=NCC3O)c1` (stereo unspecified), the Ki came out at 15.9 µM in test [1] and 5.6 µM in test [2].

`COC(=O)c1ccc2ccccc2c1CCCn1cnc2c1NC=NCC2O` (stereo unspecified): the results for the Ki in test [1] and in test [2] were 8.3 µM and 0.18 µM, respectively.

As for `COC(=O)c1ccc(C)c(CCCn2cnc3c2NC=NCC3O)c1` (stereo unspecified), the Ki in test [1] worked out at 22 µM; in test [2] it was 0.08 µM.

As for `O=C(O)c1cc(CCn2cnc3c2NC=NCC3O)cc(-c2ccc(F)cc2)c1` (stereo unspecified), the Ki in test [1] is 0.19 µM; in test [2] it was over 7.5 µM.

With `COc1ccc(C(=O)O)cc1CCn1cnc2c1NC=NCC2O` (stereo unspecified), the Ki in test [1] is 0.48 µM; in test [2] it was over 7.5 µM.

In the case of `CCOC(=O)c1ccc(C)c(CCn2cnc3c2NC=NCC3O)c1` (stereo unspecified), the Ki was 11 µM in test [1] and over 7.5 µM in test [2].

For `O=C(O)c1ccc(CCn2cnc3c2NC=NCC3O)s1` (stereo unspecified), the inhibition constant (Ki) is 9.5 µM in test [1] and over 7.5 µM in test [2].

In the case of `COc1ccc(C(=O)O)cc1CCCn1cnc2c1NC=NCC2O` (stereo unspecified), the Ki in test [1] was 4.2 µM; in test [2] it was 5.6 µM.

`Cc1ccc(C(=O)O)cc1CCCn1cnc2c1NC=NCC2O` (stereo unspecified): the results for the Ki in test [1] and in test [2] were 5.2 µM and 1.2 µM, respectively.

As for `O=C(O)c1sccc1CCCn1cnc2c1NC=NCC2O` (stereo unspecified), the Ki in test [1] amounted to 4.8 µM; in test [2], 1.4 µM.

For the molecule `CCOC(=O)c1cc(Br)cc(CCn2cnc3c2NC=NCC3O)c1` (stereo unspecified), the Ki was 2.7 µM in test [1] and over 7.5 µM in test [2].

On to `COC(=O)c1cccc(CCn2cnc3c2NC=NCC3O)c1` (stereo unspecified), for which the Ki is 16 µM in test [1] and over 7.5 µM in test [2].

As for `COC(=O)c1ccc(Cn2cnc3c2NC=NCC3O)cc1` (stereo unspecified), the results for the Ki in test [1] and in test [2] were 170 µM and 8.7 µM, respectively.

Take `O=C(O)c1ccc2ccccc2c1CCCn1cnc2c1NC=NCC2O` (stereo unspecified): the Ki in test [1] is 6.3 µM; in test [2], 1.8 µM.

For `O=C(O)c1ccccc1SCCn1cnc2c1NC=NCC2O` (stereo unspecified), the Ki in test [1] was 4.5 µM; in test [2], over 500 µM.

Regarding `O=C(O)c1ccccc1CCCn1cnc2c1NC=NCC2O` (stereo unspecified), the Ki in test [1] is 12.5 µM; in test [2], 6.1 µM.

Regarding `O=C(O)Cc1ccc(Cn2cnc3c2NC=NCC3O)cc1` (stereo unspecified), the results for the inhibition constant (Ki) in test [1] and in test [2] were 92.2 µM and over 500 µM, respectively.

Take `CCc1cc(CCn2cnc3c2NC=NCC3O)cc(C(=O)O)c1` (stereo unspecified): the Ki in test [1] was 0.06 µM; in test [2], over 7.5 µM.

As for `CC(C)c1cccc(C(=O)O)c1SCCn1cnc2c1NC=NCC2O` (stereo unspecified), the inhibition constant Ki in test [1] was over 125 µM; in test [2], over 7.5 µM.

`O=C(O)c1c(F)cccc1CCCn1cnc2c1NC=NCC2O` (stereo unspecified): the Ki in test [1] is 9 µM; in test [2] it was over 7.5 µM.

Regarding `Cc1ccc(C(=O)O)c(CCCn2cnc3c2NC=NCC3O)c1` (stereo unspecified), the Ki was 24 µM in test [1] and 5.2 µM in test [2].

For the molecule `COC(=O)c1ccc(CCn2cnc3c2NC=NCC3O)cc1` (stereo unspecified), the results for the inhibitory constant (Ki) in test [1] and in test [2] were 160 µM and 81 µM, respectively.

Regarding `O=C(O)c1ccc(CCCn2cnc3c2NC=NCC3O)o1` (stereo unspecified), the Ki in test [1] is 13.3 µM; in test [2] it was over 7.5 µM.

Take `O=C(O)c1cc(CCn2cnc3c2NC=NCC3O)cc(-c2ccccc2)c1` (stereo unspecified): the Ki in test [1] was 0.07 µM; in test [2] it was over 7.5 µM.

`O=C(O)c1cccc(CCCn2cnc3c2NC=NCC3O)c1` (stereo unspecified): the Ki in test [1] stood at 23.5 µM; in test [2] it was 2.4 µM.

In the case of `CCOC(=O)c1cc(CCn2cnc3c2NC=NCC3O)cc(-c2ccccc2)c1` (stereo unspecified), the Ki in test [1] was 18 µM; in test [2] it was over 7.5 µM.

Source of the values: ChEMBL document CHEMBL1133716, “AMP deaminase inhibitors. 3. SAR of 3-(carboxyarylalkyl)coformycin aglycon analogues” (J Med Chem, 2000).
